{"source": "ChEMBL document CHEMBL4354812", "about": "“N-Benzyl/Aryl Substituted Tryptanthrin as Dual Inhibitors of Indoleamine 2,3-Dioxygenase and Tryptophan 2,3-Dioxygenase” (J Med Chem, 2019)", "key": {"[1]": {"biological_target": "T1, Tryptophan 2,3-dioxygenase (Homo sapiens, UniProt P48775)", "test": "Inhibition of human TDO transfected in HEK293 cells assessed as reduction in kynurenine production using L-tryptophan as substrate incubated for 12 hrs", "type": "cell-based", "procedure,_shortened": "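U87 MG cells (hIDO2) or HEK293 cells (hTDO) were transiently transfected at 80% confluence, with empty vector as control. After 18 h, cells were seeded 2.5 × 10⁴/well in medium with 200 μM L-Trp. Compound serial dilutions were added after a further 6 h (IDO2) or 12 h (TDO). Reactions were stopped 24 h (IDO2) or 8 h (TDO) later with TCA, heated 65 °C 15 min, and Kyn read with DMAB at 492 nm. IC50 by nonlinear regression.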"}, "Mus musculus [2]": {"system": "Mus musculus", "test": "(§1) In vivo inhibition of IDO1/2/TDO in C57BL/6 mouse assessed as decrease in LPS-stimulated kynurenine pathway by measuring decrease in ratio of kynurenine to tryptophan level in serum at 60 mg/kg, ig pretreated for 24 hrs with Escherichia coli LPS followed by compound treatment measured at 24 hrs post-treatment by HPLC analysis", "type": "functional, organism-based", "procedure,_shortened": "(§2)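 C57BL/6 mice were given ip saline or E. coli LPS 5 mg/kg. 24 h later they received ig 60 mg/kg compound or 0.5% CMC-Na. Blood was taken at 1, 6, 12, 24 and 30 h after dosing. Serum Trp and Kyn were measured by HPLC and the Kyn/Trp ratio calculated. n = 3–5 mice/group.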"}, "Mus musculus [3]": {"system": "Mus musculus", "test": "In vivo inhibition of IDO1/2/TDO in C57BL/6 mouse assessed as decrease in LPS-stimulated kynurenine pathway by measuring effect on kynurenine level at 60 mg/kg, ig pretreated for 24 hrs with Escherichia coli LPS followed by compound treatment measured at 1 to 30 hrs post-treatment by HPLC analysis", "type": "functional, organism-based", "procedure,_shortened": "as §2"}, "[4]": {"biological_target": "T1, Tryptophan 2,3-dioxygenase", "test": "Binding affinity to human TDO assessed as change in spectral signal at 200 uM by CPMG NMR spectrometry analysis"}, "[5]": {"biological_target": "T1, Tryptophan 2,3-dioxygenase", "test": "Binding affinity to human TDO at 200 uM by STD NMR spectrometry analysis"}, "[6]": {"system": "Lewis lung carcinoma cell line", "test": "Antitumor activity against mouse LLC cells implanted in C57BL/6 mouse assessed as tumor regression at 45 mg/kg, po qd administered for 2 weeks and measured post-treatment", "type": "functional, organism-based", "procedure,_shortened": "(§3)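 Tumor cells (LLC, or H22 ascites cells after two intraperitoneal passages in Kunming mice) injected sc into the right forelimb at 2 × 10⁶ per mouse, in female 6–8-week C57BL/6 or Kunming mice. Oral dosing once daily began at 5 mm tumor diameter and continued 2 weeks. Vehicle was 0.5% CMC-Na. Volume was read by caliper every 2 days as long × short²/2. Tumors were weighed at sacrifice. n = 9–10/group.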"}, "Mus musculus [7]": {"system": "Mus musculus", "test": "In vivo blockade of kynurenine pathway in Kunming mouse implanted with mouse H22 cells assessed as decrease in kynurenine/tryptophan ratio in serum at 45 mg/kg, po qd for 2 weeks by HPLC analysis", "type": "functional, organism-based", "procedure,_shortened": "(§4)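 H22 tumor-bearing Kunming mice received oral dosing once daily in 0.5% CMC-Na for 2 weeks. Serum Trp and Kyn were measured by HPLC on a C18 column with 15 mM sodium acetate (pH 3.6) containing 4% acetonitrile, UV detection at 280 and 360 nm. Kyn/Trp ratio calculated. n = 9–10/group.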"}, "H22": {"system": "H22", "test": "Antitumor activity against mouse H22 cells implanted in Kunming mouse assessed as reduction in tumor volume at 45 mg/kg, po qd administered for 2 weeks and measured at 2 days interval during compound dosing relative to control", "type": "functional", "design": "scale not given: the % may be the effect or the level left", "procedure,_shortened": "as §3"}, "Homo sapiens [8]": {"species": "Homo sapiens", "test": "Inhibition of IDO1/TDO in IFNgamma-treated human HeLa cells assessed as T cell proliferation at 500 nM measured after 2 days in presence of IL-2, anti-CD3 and IFN-gamma by CFSE dye based flow cytometry analysis (reference value: 11.7 %)", "design": "scale not given: the % may be the effect or the level left", "procedure,_shortened": "(§5)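 CFSE-labelled human PBMC lymphocytes (1 × 10⁶/well) were cocultured with HeLa cells (2 × 10⁵/well), a 5:1 ratio, in 150 U/mL IL-2, 100 ng/mL anti-CD3 and 60 ng/mL IFN-γ. Compound was tested at 40 nM, 200 nM, 500 nM or 1 μM. Proliferation was read by flow cytometry after 2 days, three independent experiments.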"}, "[9]": {"system": "Lewis lung carcinoma cell line", "test": "Antitumor activity against mouse LLC cells implanted in C57BL/6 mouse assessed as reduction in tumor volume at 45 mg/kg, po qd administered for 2 weeks and measured at 2 days interval during compound dosing relative to control", "type": "functional", "design": "scale not given: the % may be the effect or the level left", "procedure,_shortened": "as §3"}, "Mus musculus [10]": {"system": "Mus musculus", "test": "In vivo blockade of kynurenine pathway in Kunming mouse implanted with mouse H22 cells assessed as decrease in kynurenine level in serum at 45 mg/kg, po qd for 2 weeks by HPLC analysis", "type": "functional, organism-based", "procedure,_shortened": "as §4"}, "[11]": {"system": "Lewis lung carcinoma cell line", "test": "Antitumor activity against mouse LLC cells implanted in C57BL/6 mouse assessed as reduction in tumor weight at 45 mg/kg, po qd administered for 2 weeks and measured post-treatment", "type": "functional, organism-based", "procedure,_shortened": "as §3"}, "Rattus norvegicus": {"system": "Rattus norvegicus", "test": "In vivo inhibition of IDO1/2/TDO in Sprague-Dawley rat assessed as decrease in kynurenine/tryptophan ratio in lung at 30 mg/kg, ig administered as single dose by LC-MS analysis", "type": "functional, organism-based", "procedure,_shortened": "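Naive SD rats received a single ig dose of 30 mg/kg in 0.5% CMC-Na, with vehicle as control. Lungs were dissected and Trp and Kyn quantified by LC–MS, with the Kyn/Trp ratio calculated. n = 3–4 rats/group.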"}, "Mus musculus [12]": {"system": "Mus musculus", "test": "as §1, with “measuring increase” for “measuring decrease”, “in serum” for “in ratio of kynurenine to”, “level” for “level in serum”", "type": "functional, organism-based", "procedure,_shortened": "as §2"}, "Homo sapiens [13]": {"species": "Homo sapiens", "test": "Inhibition of IDO1/TDO in IFNgamma-treated human HeLa cells assessed as T cell proliferation at 1 uM measured after 2 days in presence of IL-2, anti-CD3 and IFN-gamma by CFSE dye based flow cytometry analysis (reference value: 11.7 %)", "design": "scale not given: the % may be the effect or the level left", "procedure,_shortened": "as §5"}, "[14]": {"biological_target": "T2, Indoleamine 2,3-dioxygenase 2 (Homo sapiens) (UniProt Q6ZQW0)", "T2 sequence (whole entry)": "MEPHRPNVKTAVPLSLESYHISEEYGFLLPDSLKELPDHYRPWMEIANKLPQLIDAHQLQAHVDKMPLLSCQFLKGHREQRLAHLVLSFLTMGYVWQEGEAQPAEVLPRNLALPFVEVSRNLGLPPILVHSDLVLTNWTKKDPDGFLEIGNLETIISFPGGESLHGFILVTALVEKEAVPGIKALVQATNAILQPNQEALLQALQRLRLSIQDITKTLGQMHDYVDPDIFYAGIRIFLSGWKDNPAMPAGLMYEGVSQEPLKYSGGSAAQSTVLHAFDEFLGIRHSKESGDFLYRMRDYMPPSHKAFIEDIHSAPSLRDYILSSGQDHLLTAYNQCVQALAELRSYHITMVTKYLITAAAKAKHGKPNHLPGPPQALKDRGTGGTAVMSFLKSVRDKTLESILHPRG", "test": "Binding affinity to human IDO2 assessed as change in spectral signal at 200 uM by CPMG NMR spectrometry analysis"}, "Homo sapiens [15]": {"species": "Homo sapiens", "test": "Inhibition of IDO1/TDO in IFNgamma-treated human HeLa cells assessed as T cell proliferation at 40 nM measured after 2 days in presence of IL-2, anti-CD3 and IFN-gamma by CFSE dye based flow cytometry analysis (reference value: 11.7 %)", "design": "scale not given: the % may be the effect or the level left", "procedure,_shortened": "as §5"}}, "note": "Activity calls are given as the source filed them. No cut-off for these calls is given here.", "data": [{"compound": "CN1CCN(Cc2ccc3nc4n(c(=O)c3c2)-c2ccc(F)cc2C4=O)CC1", "values": [{"measurement": "IC50", "setting": "[1]", "result": 90, "unit": "nM"}, {"measurement": "inhibition", "setting": "Mus musculus [2]", "result": "Active"}, {"measurement": "inhibition", "setting": "Mus musculus [3]", "result": "inactive"}, {"measurement": "Activity", "setting": "[4]", "result": "Active"}, {"measurement": "Activity", "setting": "[5]", "result": "Active"}, {"measurement": "Activity", "setting": "[6]", "result": "inactive"}, {"measurement": "Activity", "setting": "Mus musculus [7]", "result": "Active"}, {"measurement": "Activity", "setting": "H22", "result": 47.3, "unit": "%"}, {"measurement": "Activity", "setting": "Homo sapiens [8]", "result": 51.4, "unit": "%"}, {"measurement": "Activity", "setting": "[9]", "result": 56.2, "unit": "%"}, {"measurement": "Activity", "setting": "Mus musculus [10]", "result": "Active"}, {"measurement": "Activity", "setting": "[11]", "result": "Active"}, {"measurement": "inhibition", "setting": "Rattus norvegicus", "result": "Active"}, {"measurement": "inhibition", "setting": "Mus musculus [12]", "result": "Active"}, {"measurement": "Activity", "setting": "Homo sapiens [13]", "result": 52.8, "unit": "%"}, {"measurement": "Activity", "setting": "[14]", "result": "Active"}, {"measurement": "Activity", "setting": "Homo sapiens [15]", "result": 37.2, "unit": "%"}]}]}
